Test system: MS2 coat protein
Test: apparent Kd, MS2 coat protein; higher = weaker binding; RNA-MaP array; FMN 200 µM where present
Summary of the method: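 Two titrations, one without ligand and one with constant ligand, were run with SNAP-549-labelled MS2 coat protein from 0.7 or 1.5 nM, doubling to 3 µM. The targets were designs transcribed by stalled E. coli RNA polymerase on Illumina sequencing-chip clusters, in 100 mM Tris-HCl pH 7.5, 80 mM KCl, 4 mM MgCl2, BSA, DTT, yeast tRNA and Tween-20. The apparent Kd is the median of filtered per-cluster binding-curve fits, with green signal normalised to red-channel RNA signal and control-cluster median Fmax.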

[1] = designed as: OFF switch for flavin mononucleotide, no ligand
[2] = ligand present: flavin mononucleotide, designed as: OFF switch for flavin mononucleotide
[3] = designed as: ON switch for flavin mononucleotide, no ligand
[4] = ligand present: flavin mononucleotide, designed as: ON switch for flavin mononucleotide

Row | Sequence | apparent Kd [1] [nM] | apparent Kd [2] [nM] | apparent Kd [3] [nM] | apparent Kd [4] [nM]
1 | AAUUAUUUUUGAGGAUAUGGUAGUGAAACACUACCAGAAGGCGGAAUAAACAUGAGGAUCACCCAUGUGAGCCUGAUGCUUAUG | 22 | 42.6 |  | 
2 | GUCGGAAACGACAAAAGUAGCAUAGGAGAAGGCAUGUCAUAAGACAUGAGGAUCACCCAUGUUCGUGAGGAUAUCCUAUGCUAC |  |  | 37.3 | 13.2
3 | UAAGAGUGAGGAUAUACGUCGCUGGUCAGGAUGGACGCAUGACAUGAGGAUCACCCAUGUAGAAGGCACAAAAC | 23.8 | 43.7 |  | 
4 | GUGGUCAGACAUGAGGAUCACCCAUGUGGAAUAAAUAAGGAAAAGGAUAUGGAAUAUAGGAUAUACCAGAAGGUUUGGUUGGUG |  |  | 105 | 127
5 | CCGAUAAUGUAGGAUAUCGUAUCGGAAACGAUACGAGAAGGACAAACAUGAGGAUCACCCAUGUUCCUUAACGG | 15.5 | 16.5 |  | 
6 | UCGGCGCGAGGAUAUACGUUUGCGCGUUUUCGUUUGCGCGUACAUGAGGAUCACCCAUGUAGAAGGCGCGCGGC | 13.1 | 13.4 |  | 
7 | GUAAAUCAUGUAGGAUAUGCAUGGCGAAGCUACGCAGAAGGACAUGAGGAUCACCCAUGUUAUAGCUACCCAGUUCGGUGGCAA | 102 | 220 |  | 
8 | ACUGGUCGAGGAUAUACAUGAGGAUCACCCAUGUGGUUACGUGACGAUAGUCACGAAUGUAGAAGGCGACCAGU | 236 | 652 |  | 
9 | AAGCAGGUAAAUAAACUCAAUUACAUGAGGAUCACCCAUGUAUAGGAUAUCGUCAGGAAUACUGACGAGAAGGAUACAUCCUGC | 17.7 | 63.9 |  | 
10 | AUCGGCUGGCAGAAGGGCUAUGUGAUCCGGUUUUACAUGAGGAUCACCCAUGUAGCCUCGCGCUAGCAGGAUAUGCAACGGCUG |  |  | 175 | 40.4
11 | GCAGCAUAGUUUACUAGCUGUUACAUGAGGAUCACCCAUGUUCAGGAUAUGGUCUGGAUUACAGGCCAGAAGGGAACAAGCUGC | 14.8 | 12 |  | 
12 | UAUAUAUUCGUAGGAUAUCCGUUAAAACCAUGUGGAGAAGGACGAACAUGAGGAUCACCCAUGUAUCAUGGUGUAGACAAUUUU | 40.3 | 187 |  | 
13 | UUUUUGUCAGGAUAUCUAAUCUAGAUGUUCGCAUCUAGAUUAGAGAAGGGACAUGAGGAUCACCCAUGUAGUUU | 61.9 | 253 |  | 
14 | AACUGUACAGGAUAUACAUGAGGAUCACCCAUGUGAGAAUUAAGUGGAGAACCACAAAGUAGAAGGGUACAGGA | 44.8 | 286 |  | 
15 | CCACUGUCAGGAUAUCGUGCAUAAACGUUUACAUUUAUGUGCGAGAAGGGACAUGAGGAUCACCCAUGUAAACG | 314 | 515 |  | 
16 | AUUUAAAUGUCAGGAUAUGGUAGAUUAUUCUUAUCAGAAGGGAUAAUUAUACUCAAGUACAUGAGGAUCACCCAUGUUAAAUCA |  |  | 10.3 | 10.3
17 | CUCCGGCAAGGAUAUGCGUCUUCUCCCAUGAAACAAAAUAAACAUGAGGAUCACCCAUGUAGAAGGUGCAGGAC | 33.1 | 28.6 |  | 
18 | UUAUGAUAGAUAGGAUAUACUAUGGUUUAAGAAGUAGAAGGAUCAAUUGGGAAAUGUACAUGAGGAUCACCCAUGUUAUAGGUU |  |  | 37.1 | 33.7
19 | UUUUUUGUUGUGAGGAUAUCGUAUUUUUUUUGUUACGAGAAGGCACAUGAGGAUCACCCAUGUUUCUUGAUGUU | 13.6 | 28.6 |  | 
20 | GUACGUGGACAGAAGGCGACAUGAGGAUCACCCAUGUUGGCUCGCGUAUGAGCAAUCCGCAUGAUUGAGGAUAUGUCUGCGGGC | 9.05 | 49.7 |  | 
21 | AAGCUCUGUGAGAAGGCGCCCUUUGCGGUUGGGCGAGGAUAUCACAUGAGGAUCACCCAUGUCGGUGCAUCAGACAGCGUAUAA | 215 | 40.3 |  | 
22 | GCGUCAGAAUUAAUUGUGACAUACAGAAGGCAAAAGUUAUGUUCAGACAUGAGGAUCACCCAUGUUGAGGAUAUGUAGAGAAUC | 8.27 | 7.1 |  | 
23 | AACCUGAUAGUGAGGAUAUCGGCGACGACAAGUCACGAGAAGGCACAUGAGGAUCACCCAUGUGAUAAAAUAAA | 20.4 | 42.1 |  | 
